Data set [1] concerns the target Sodium channel protein type 5 subunit alpha (Homo sapiens, UniProt Q14524). Briefly: Inhibition of human NaV1.5 expressed in CHO cells by IonWorks assay. The class given is cell-based. (The patch-clamp technique gives a direct electrical read-out from membranes.)
In data set [2] the test system is Liver microsomes. As to the kind of experiment: Intrinsic clearance in human liver microsomes assessed per ug of protein. The format is ADME, Microsome. (Liver microsomes are a subcellular fraction often used to study metabolism.)
The subject of data set [3] is Liver microsomes. As to the kind of experiment: Intrinsic clearance in rat liver microsomes assessed per ug of protein. The class given is ADME, Microsome.
Data set [4] can be described thus: Solubility of the compound. The class given is physicochemical.
Data set [5] addresses Sodium channel protein type 9 subunit alpha (Homo sapiens, UniProt Q15858). Briefly: Inhibition of human NaV1.7 expressed in HEK293 cells by whole-cell voltage clamp assay. The format is cell-based. A digest of the protocol:
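Human NaV1.7 α-subunit stably expressed in HEK293 cells. Currents were recorded by perforated whole-cell automated planar patch clamp (IonWorks Quattro) in D-PBS external solution with 5.5 mM glucose. Cells were held at −65 mV, and a train of eight 30 ms steps to −20 mV at 3 Hz was applied. Half-log serial dilutions were made in DMSO, giving 0.3% DMSO in the recording solution.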

Data set [6] has as its target Voltage-gated inwardly rectifying potassium channel KCNH2 (Homo sapiens, UniProt Q12809). As to the kind of experiment: Inhibition of human ERG expressed in CHO cells by IonWorks HT assay. The class given is cell-based.
Data set [7] addresses Serotonin (5-HT) receptor (Homo sapiens) (UniProt P30939+P41595+Q13639+P28222+P46098+P08908+P28221+P28223+P28335+P28566+P34969+P50406+P47898+A5X5Y0+O95264+Q70Z44+Q8WXA8). As to the kind of experiment: Activity at 5HT receptor. The class given is protein assay.

In brackets after ≈: the same amount, converted by molar mass. Activity calls are given as the source filed them. No cut-off for these calls is given here.

Chain of Sodium channel protein type 9 subunit alpha (Q15858 whole entry): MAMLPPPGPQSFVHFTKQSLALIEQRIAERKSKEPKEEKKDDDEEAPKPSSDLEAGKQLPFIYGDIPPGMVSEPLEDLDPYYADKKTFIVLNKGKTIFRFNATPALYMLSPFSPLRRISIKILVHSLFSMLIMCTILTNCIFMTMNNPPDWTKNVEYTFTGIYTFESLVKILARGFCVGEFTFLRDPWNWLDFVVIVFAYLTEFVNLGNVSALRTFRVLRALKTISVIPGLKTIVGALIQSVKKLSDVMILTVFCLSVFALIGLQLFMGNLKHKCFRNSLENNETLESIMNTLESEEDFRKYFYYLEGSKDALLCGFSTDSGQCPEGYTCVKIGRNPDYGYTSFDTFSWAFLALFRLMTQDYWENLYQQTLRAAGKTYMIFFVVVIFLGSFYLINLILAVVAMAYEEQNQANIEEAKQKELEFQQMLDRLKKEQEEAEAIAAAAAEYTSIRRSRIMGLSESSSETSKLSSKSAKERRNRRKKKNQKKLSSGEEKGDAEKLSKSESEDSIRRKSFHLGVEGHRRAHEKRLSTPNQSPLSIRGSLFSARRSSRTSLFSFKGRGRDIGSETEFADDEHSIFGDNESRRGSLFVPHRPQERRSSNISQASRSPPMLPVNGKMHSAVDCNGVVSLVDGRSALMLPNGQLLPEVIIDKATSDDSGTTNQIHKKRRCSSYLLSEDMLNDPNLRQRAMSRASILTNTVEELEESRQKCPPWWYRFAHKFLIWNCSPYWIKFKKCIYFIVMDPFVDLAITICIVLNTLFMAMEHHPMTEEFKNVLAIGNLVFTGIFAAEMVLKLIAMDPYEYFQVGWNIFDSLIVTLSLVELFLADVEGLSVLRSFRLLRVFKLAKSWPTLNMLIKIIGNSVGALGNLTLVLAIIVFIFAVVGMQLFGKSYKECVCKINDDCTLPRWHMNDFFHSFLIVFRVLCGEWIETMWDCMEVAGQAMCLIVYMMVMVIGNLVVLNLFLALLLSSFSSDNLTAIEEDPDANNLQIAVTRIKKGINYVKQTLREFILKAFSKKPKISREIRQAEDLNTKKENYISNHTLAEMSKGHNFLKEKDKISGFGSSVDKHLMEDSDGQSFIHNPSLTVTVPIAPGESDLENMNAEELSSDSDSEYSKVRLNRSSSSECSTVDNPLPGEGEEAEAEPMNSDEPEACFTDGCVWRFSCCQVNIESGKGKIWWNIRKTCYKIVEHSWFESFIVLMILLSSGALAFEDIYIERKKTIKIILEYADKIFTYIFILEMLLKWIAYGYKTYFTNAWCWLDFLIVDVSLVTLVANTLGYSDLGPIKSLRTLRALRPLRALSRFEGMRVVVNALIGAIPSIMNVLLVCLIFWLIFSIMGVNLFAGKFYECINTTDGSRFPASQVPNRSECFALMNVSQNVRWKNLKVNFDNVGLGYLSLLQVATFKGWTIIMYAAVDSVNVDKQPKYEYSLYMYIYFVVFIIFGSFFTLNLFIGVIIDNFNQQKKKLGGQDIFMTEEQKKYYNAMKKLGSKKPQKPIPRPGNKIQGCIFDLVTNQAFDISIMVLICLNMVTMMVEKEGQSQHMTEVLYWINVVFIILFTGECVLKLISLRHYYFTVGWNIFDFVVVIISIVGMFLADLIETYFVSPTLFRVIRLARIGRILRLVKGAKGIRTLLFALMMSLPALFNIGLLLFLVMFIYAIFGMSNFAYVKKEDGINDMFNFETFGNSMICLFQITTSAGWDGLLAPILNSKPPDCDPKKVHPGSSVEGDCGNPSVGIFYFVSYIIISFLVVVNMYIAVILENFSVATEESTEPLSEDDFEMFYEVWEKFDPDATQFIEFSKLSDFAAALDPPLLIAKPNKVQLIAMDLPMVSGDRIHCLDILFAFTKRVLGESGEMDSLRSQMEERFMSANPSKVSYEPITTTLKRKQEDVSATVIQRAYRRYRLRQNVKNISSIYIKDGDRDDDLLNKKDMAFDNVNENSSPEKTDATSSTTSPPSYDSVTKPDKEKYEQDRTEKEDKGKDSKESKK
Chain of Voltage-gated inwardly rectifying potassium channel KCNH2 (Q12809 whole entry): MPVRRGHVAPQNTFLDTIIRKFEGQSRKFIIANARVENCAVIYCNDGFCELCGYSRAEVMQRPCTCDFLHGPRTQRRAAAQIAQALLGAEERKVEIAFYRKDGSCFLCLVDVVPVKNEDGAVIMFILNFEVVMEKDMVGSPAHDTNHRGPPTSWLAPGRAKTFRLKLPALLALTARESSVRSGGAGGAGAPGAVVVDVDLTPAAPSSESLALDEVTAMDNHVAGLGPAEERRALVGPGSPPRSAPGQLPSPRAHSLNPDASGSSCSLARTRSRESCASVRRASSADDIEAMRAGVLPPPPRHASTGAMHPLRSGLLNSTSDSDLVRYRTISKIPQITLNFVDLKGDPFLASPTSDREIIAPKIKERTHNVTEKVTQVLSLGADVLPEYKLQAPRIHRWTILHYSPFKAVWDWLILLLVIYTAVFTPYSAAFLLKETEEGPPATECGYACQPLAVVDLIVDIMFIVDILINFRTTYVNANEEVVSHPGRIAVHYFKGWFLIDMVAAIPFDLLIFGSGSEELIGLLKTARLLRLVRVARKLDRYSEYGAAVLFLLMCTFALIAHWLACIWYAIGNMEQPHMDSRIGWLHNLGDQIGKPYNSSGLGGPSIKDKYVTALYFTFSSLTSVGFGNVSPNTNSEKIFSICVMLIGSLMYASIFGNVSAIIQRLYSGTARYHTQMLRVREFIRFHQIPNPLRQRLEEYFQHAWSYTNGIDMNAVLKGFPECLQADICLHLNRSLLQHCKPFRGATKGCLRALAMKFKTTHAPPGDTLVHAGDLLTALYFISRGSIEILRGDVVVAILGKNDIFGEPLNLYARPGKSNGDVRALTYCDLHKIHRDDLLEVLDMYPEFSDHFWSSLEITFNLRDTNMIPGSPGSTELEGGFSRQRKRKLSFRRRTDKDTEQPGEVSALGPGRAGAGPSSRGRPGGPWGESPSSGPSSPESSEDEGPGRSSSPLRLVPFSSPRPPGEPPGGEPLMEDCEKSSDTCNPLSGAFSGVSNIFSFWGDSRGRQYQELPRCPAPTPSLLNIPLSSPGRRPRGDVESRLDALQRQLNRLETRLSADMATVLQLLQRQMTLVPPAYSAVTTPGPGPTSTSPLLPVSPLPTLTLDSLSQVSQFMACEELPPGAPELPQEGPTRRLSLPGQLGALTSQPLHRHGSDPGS
Chain of Sodium channel protein type 5 subunit alpha (Q14524 whole entry): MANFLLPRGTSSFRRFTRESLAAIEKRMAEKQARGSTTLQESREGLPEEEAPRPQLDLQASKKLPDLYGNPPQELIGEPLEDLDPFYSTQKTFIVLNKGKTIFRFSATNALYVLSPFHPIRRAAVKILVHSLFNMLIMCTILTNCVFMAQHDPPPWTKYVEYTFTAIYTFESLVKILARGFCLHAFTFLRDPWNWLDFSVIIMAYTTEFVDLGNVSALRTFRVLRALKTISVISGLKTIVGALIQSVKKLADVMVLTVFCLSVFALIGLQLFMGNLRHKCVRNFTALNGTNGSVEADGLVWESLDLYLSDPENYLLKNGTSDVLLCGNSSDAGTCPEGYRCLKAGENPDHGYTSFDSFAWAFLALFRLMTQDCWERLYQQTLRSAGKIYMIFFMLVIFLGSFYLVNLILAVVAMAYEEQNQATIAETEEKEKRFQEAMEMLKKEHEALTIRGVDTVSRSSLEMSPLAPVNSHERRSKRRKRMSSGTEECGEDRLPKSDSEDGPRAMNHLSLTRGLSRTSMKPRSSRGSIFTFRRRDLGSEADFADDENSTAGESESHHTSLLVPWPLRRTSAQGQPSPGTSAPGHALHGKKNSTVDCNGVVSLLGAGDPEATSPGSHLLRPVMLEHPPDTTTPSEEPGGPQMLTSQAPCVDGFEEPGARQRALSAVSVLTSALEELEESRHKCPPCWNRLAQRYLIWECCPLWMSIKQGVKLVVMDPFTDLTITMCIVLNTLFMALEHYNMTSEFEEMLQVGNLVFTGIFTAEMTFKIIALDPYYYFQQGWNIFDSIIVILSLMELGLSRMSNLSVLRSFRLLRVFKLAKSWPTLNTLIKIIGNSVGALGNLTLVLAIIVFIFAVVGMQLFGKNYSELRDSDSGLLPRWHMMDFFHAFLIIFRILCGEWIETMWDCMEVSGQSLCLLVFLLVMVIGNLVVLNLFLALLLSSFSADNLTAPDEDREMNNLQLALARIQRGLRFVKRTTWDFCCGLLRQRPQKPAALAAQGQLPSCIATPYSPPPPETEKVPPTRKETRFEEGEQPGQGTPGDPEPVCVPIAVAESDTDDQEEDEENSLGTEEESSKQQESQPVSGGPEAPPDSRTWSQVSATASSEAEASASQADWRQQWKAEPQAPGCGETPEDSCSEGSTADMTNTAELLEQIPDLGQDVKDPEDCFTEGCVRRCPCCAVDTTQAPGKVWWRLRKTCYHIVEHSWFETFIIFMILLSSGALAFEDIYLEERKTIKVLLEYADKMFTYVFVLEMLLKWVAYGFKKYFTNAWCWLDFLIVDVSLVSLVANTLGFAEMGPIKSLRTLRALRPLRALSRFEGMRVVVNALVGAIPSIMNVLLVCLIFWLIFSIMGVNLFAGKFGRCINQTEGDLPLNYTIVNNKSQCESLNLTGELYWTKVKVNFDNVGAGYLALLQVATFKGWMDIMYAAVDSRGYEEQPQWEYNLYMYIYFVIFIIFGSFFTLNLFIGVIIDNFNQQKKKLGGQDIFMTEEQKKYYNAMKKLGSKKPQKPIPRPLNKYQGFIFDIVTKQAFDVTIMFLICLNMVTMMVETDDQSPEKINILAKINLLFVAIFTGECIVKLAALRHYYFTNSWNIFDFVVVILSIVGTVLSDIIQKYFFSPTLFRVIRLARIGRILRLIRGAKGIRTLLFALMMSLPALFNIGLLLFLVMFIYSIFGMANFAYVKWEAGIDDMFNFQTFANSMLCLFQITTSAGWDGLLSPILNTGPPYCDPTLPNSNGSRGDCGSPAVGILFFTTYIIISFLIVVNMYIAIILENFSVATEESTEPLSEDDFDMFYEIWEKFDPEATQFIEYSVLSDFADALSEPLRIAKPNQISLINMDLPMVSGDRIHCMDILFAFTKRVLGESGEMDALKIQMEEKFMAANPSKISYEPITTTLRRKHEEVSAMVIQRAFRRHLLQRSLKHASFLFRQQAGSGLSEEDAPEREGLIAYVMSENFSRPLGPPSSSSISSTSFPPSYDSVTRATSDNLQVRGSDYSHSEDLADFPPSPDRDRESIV

Consider `Cc1cnc(-c2cccc3c2C[C@H](NC(=O)c2ccc(COCC(F)(F)F)nc2)CO3)cn1`, for which the concentration for half-maximal inhibition (IC50) was 20 µM in data set [1] and 0.501 µM in data set [5]. Besides, the CLint in the data set on Liver microsomes [2] and in the data set with Liver microsomes [3] was less than 10 µL/min/mg in each case. The solubility in data set [4] amounted to 82 µM (≈ 37.6 µg/mL).

As for `O=C(N[C@@H]1COc2cccc(-c3ccc(CO)nc3)c2C1)c1ccc(OCCOCC(F)(F)F)nc1`, the half-maximal inhibitory concentration (IC50) was 7.94 µM in data set [1], 15.8 µM in data set [6] and 0.158 µM in data set [5]. The CLint in the data set on Liver microsomes [2] was 11 µL/min/mg; with Liver microsomes [3], less than 10 µL/min/mg. This molecule also had a solubility in data set [4] of 54 µM (≈ 27.2 µg/mL).

In data set [1], `COCCn1nc(C)c(C(=O)N[C@@H]2COc3cccc(-c4cccnc4)c3C2)n1` had an IC50 of more than 31.6 µM. In data set [4], this molecule came in with a solubility of 396 µM (≈ 156 µg/mL).

With `COc1cnc(-c2cccc3c2C[C@@H](NC(=O)c2ccc(COCC(F)(F)F)nc2)CO3)cn1`, the CLint in the data set with Liver microsomes [2] turned out to be 16 µL/min/mg; with Liver microsomes [3], 21 µL/min/mg. This molecule had an IC50 in data set [5] of more than 10 µM.

With `COc1cnc(-c2cccc3c2C[C@H](NC(=O)c2ccc(OCC(F)(F)F)nc2)CO3)cn1`, the IC50 in data set [1] was more than 25.1 µM; in data set [6], more than 31.6 µM; in data set [5] it was 0.126 µM. For the same molecule, the CLint in the data set on Liver microsomes [2] and in the data set on Liver microsomes [3] was 14 µL/min/mg each time. The same molecule displayed a solubility in data set [4] of less than 1 µM.

The molecule `O=C(N[C@@H]1COc2cccc(-c3cncnc3)c2C1)c1ccc(OCCC(F)(F)F)nc1` showed a 50% inhibitory concentration (IC50) in data set [1] of 3.98 µM. Further, the figures for the CLint with Liver microsomes [2] and in the data set on Liver microsomes [3] were 318 µL/min/mg and 38 µL/min/mg, respectively. In addition, the solubility in data set [4] worked out at 23 µM (≈ 10.2 µg/mL).

Regarding `O=C(N[C@@H]1COc2cccc(-c3ccncc3)c2C1)c1ccc(OC(F)(F)F)cc1`, the results for the half-maximal inhibitory concentration (IC50) in data set [1], in data set [6] and in data set [5] were 3.98 µM, 2.51 µM and 1 µM, respectively. In the data set on Liver microsomes [2], this molecule came in with a CLint of 78 µL/min/mg. In addition, in data set [4], the solubility came to 2 µM (≈ 0.829 µg/mL).

For the molecule `O=C(N[C@@H]1COc2cccc(-c3ccnc(CO)c3)c2C1)c1ccc(OCC(F)(F)F)nc1`, the concentration for half-maximal inhibition (IC50) in data set [1] is 6.31 µM; in data set [5] it was 0.501 µM. The results for the CLint in the data set on Liver microsomes [2] and with Liver microsomes [3] were 15 µL/min/mg and less than 10 µL/min/mg, respectively. In addition, the result in data set [7] was inactive. Besides, in data set [4], the solubility is 17 µM (≈ 7.81 µg/mL).

As for `COc1ncc(-c2cccc3c2C[C@H](NC(=O)c2ccc(OCC(F)(F)F)nc2)CO3)cn1`, half-maximal inhibition in data set [1] (IC50) was put at 6.31 µM. Moreover, the CLint in the data set with Liver microsomes [2] and with Liver microsomes [3] was less than 10 µL/min/mg throughout. The solubility in data set [4] was less than 1 µM.

Take `CN1CCN(c2cccc3c2C[C@H](NC(=O)c2ccc(OCC(F)(F)F)nc2)CO3)CC1`: the IC50 in data set [1] was 5.01 µM; in data set [6], 7.94 µM; in data set [5] it was 0.794 µM. The CLint with Liver microsomes [2] and with Liver microsomes [3] was less than 10 µL/min/mg in each case. For the same molecule, the solubility in data set [4] came to 82 µM (≈ 36.9 µg/mL).

For `CC(O)c1ccc(-c2cccc3c2C[C@H](NC(=O)c2ccc(OCCOCC(F)(F)F)nc2)CO3)cn1` (some centres not stated), the IC50 in data set [1] was 10 µM; in data set [5] it was 0.794 µM. The CLint with Liver microsomes [2] is 12 µL/min/mg; in the data set on Liver microsomes [3] it was less than 10 µL/min/mg. This molecule also showed a solubility in data set [4] of 18 µM (≈ 9.32 µg/mL).

On to `Cc1cc(-c2cccc3c2C[C@H](NC(=O)c2ccc(OCCOCC(F)(F)F)nc2)CO3)cnc1CO`, for which the IC50 in data set [1] is 5.01 µM; in data set [5] it was 0.794 µM. The solubility in data set [4] was 18 µM (≈ 9.32 µg/mL).

`COc1ncc(-c2cccc3c2C[C@H](NC(=O)c2ccc(OCCC(F)(F)F)nc2)CO3)cn1`: the IC50 in data set [1] was 3.98 µM. For the same molecule, the CLint in the data set with Liver microsomes [2] and with Liver microsomes [3] was less than 10 µL/min/mg in each case. The same molecule came in with a solubility in data set [4] of 3 µM (≈ 1.42 µg/mL).

Consider `CCCCOc1ccc(C(=O)N[C@@H]2COc3cccc(N4CCN(C)CC4)c3C2)cc1`, for which the half-maximal inhibitory concentration (IC50) in data set [1] was more than 6.31 µM; in data set [6], 6.31 µM; in data set [5] it was 1 µM. The CLint in the data set on Liver microsomes [2] was found to be 361 µL/min/mg; in the data set with Liver microsomes [3], 82 µL/min/mg. The molecule further registered a solubility in data set [4] of 1 µM (≈ 0.424 µg/mL).

Molecule `O=C(N[C@@H]1COc2cccc(-c3cccnc3)c2C1)c1ccc(OC(F)(F)F)cc1` had a concentration for half-maximal inhibition (IC50) in data set [1] of 3.16 µM. Moreover, the concentration in solution in data set [4] (solubility) came to 5 µM (≈ 2.07 µg/mL).

On to `Cc1ccc(-n2nc(C)c(C(=O)N[C@@H]3COc4cccc(N5CCN(C)CC5)c4C3)n2)c(C)c1`, for which the IC50 in data set [1] is 2.51 µM; in data set [5] it was 0.158 µM. Moreover, the CLH entry in the data set on Liver microsomes [2] is recorded as “Stable”. In the data set on Liver microsomes [3], the CLint came to 9 µL/min/mg. The molecule also gave a solubility in data set [4] of 4 µM (≈ 1.84 µg/mL).

In data set [1], `Cc1nn(CC(C)C)nc1C(=O)N[C@@H]1COc2cccc(-c3cccnc3)c2C1` gave a half-maximal inhibitory concentration (IC50) of more than 31.6 µM. Also, the solubility in data set [4] stood at 393 µM (≈ 154 µg/mL).

Regarding `CN1CCN(c2cccc3c2C[C@H](NC(=O)c2ccc(OCCC(F)(F)F)nc2)CO3)CC1`, the IC50 in data set [1] was 5.01 µM; in data set [6], 12.6 µM; in data set [5], 0.631 µM. The CLint in the data set on Liver microsomes [2] and in the data set on Liver microsomes [3] was less than 10 µL/min/mg each time. In data set [4], the concentration in solution (solubility) came to 379 µM (≈ 176 µg/mL).

On to `Cc1nn(-c2ccccc2)nc1C(=O)N[C@@H]1COc2cccc(-c3ccncc3)c2C1`, for which the values for the concentration for half-maximal inhibition (IC50) in data set [1] and in data set [6] were more than 31.6 µM and 3.98 µM, respectively. The molecule further yielded a solubility in data set [4] of 2 µM (≈ 0.823 µg/mL).

Consider `CN1CCN(c2cccc3c2C[C@H](NC(=O)c2ccc(OC(F)(F)F)cc2)CO3)CC1`, for which the half-maximal inhibitory concentration (IC50) was 2 µM in data set [1], 7.94 µM in data set [6] and 2 µM in data set [5]. Also, the CLint turned out to be 2.5 µL/min/mg with Liver microsomes [2] and 18 µL/min/mg with Liver microsomes [3]. Also, the concentration in solution in data set [4] (solubility) was 27 µM (≈ 11.8 µg/mL).

Regarding `COc1ncc(-c2cccc3c2C[C@H](NC(=O)c2ccc(OCC(F)(F)F)nc2)CO3)cc1F`, the midpoint of inhibition in data set [1], the IC50, lay at 3.98 µM. Moreover, the results for the CLint in the data set with Liver microsomes [2] and in the data set with Liver microsomes [3] were 19 µL/min/mg and 10 µL/min/mg, respectively. In addition, in data set [4], the solubility is 1.1 µM (≈ 0.525 µg/mL).

For `COc1ncc(-c2cccc3c2C[C@H](NC(=O)c2ccc(COCC(F)(F)F)nc2)CO3)cn1`, the figures for the IC50 in data set [1], in data set [6] and in data set [5] were 10 µM, 15.8 µM and 0.251 µM, respectively. In addition, the CLint in the data set with Liver microsomes [2] and in the data set on Liver microsomes [3] was less than 10 µL/min/mg throughout. In data set [4], this molecule yielded a solubility of 145 µM (≈ 68.8 µg/mL).

On to `Cc1cnc(-c2cccc3c2C[C@H](NC(=O)c2ccc(OCC(F)(F)F)nc2)CO3)cn1`, for which the IC50 was more than 3.16 µM in data set [1], more than 31.6 µM in data set [6] and 0.0794 µM in data set [5]. The CLint in the data set on Liver microsomes [2] was 16 µL/min/mg; with Liver microsomes [3] it was less than 10 µL/min/mg. In addition, the solubility in data set [4] is less than 1 µM.

Turning to `COCCn1nc(C)c(C(=O)N[C@@H]2COc3cccc(-c4ccncc4)c3C2)n1`, the 50% inhibitory concentration (IC50) is more than 31.6 µM in data set [1] and 25.1 µM in data set [5]. Further, the concentration in solution in data set [4] (solubility) came to 306 µM (≈ 120 µg/mL).

For the molecule `Cc1ncc(-c2cccc3c2C[C@H](NC(=O)c2ccc(OCC(F)(F)F)nc2)CO3)cn1`, the 50% inhibitory concentration (IC50) is 5.01 µM in data set [1] and 10 µM in data set [6]. Besides, the CLint in the data set with Liver microsomes [2] and in the data set with Liver microsomes [3] was less than 10 µL/min/mg each time. The same molecule returned a solubility in data set [4] of 6.5 µM (≈ 2.89 µg/mL).

Turning to `O=C(N[C@@H]1COc2cccc(-c3ccncc3)c2C1)c1ccc(OCC(F)(F)F)nc1`, the half-inhibitory concentration (IC50) in data set [1] was 3.16 µM; in data set [6], 6.31 µM. For the same molecule, the CLint in the data set on Liver microsomes [2] was determined as 59 µL/min/mg; with Liver microsomes [3], 77 µL/min/mg. The molecule further returned a solubility in data set [4] of 9 µM (≈ 3.86 µg/mL).

Turning to `O=C(N[C@@H]1COc2cccc(-c3cccnc3)c2C1)c1ccc(OCC(F)(F)F)nc1`, the IC50 in data set [1] was 3.16 µM. In addition, the results for the CLint in the data set with Liver microsomes [2] and in the data set with Liver microsomes [3] were 161 µL/min/mg and 64 µL/min/mg, respectively. In data set [4], this molecule showed a solubility of 29 µM (≈ 12.5 µg/mL).

The IC50 is the point on the concentration scale where inhibition reaches its midpoint. As a reminder, the solubility is how much of the substance goes into solution per volume. Read a low solubility as little dissolved substance.

These data come from ChEMBL document CHEMBL2069242, “Structure and activity relationship in the (S)-N-chroman-3-ylcarboxamide series of voltage-gated sodium channel blockers” (Bioorg Med Chem Lett, 2012).
